From ChEMBL document CHEMBL4699647, “Targeting the Allosteric Pathway That Interconnects the Core-Functional Scaffold and the Distal Phosphorylation Sites for Specific Dephosphorylation of Bcl-2” (J Med Chem, 2020)
Activity calls are given as the source filed them. No cut-off for these calls is given here.

What was measured:
[1] = biological target: T1, Apoptosis regulator Bcl-2 (Homo sapiens, UniProt P10415); assay: Inhibition of FAM-Bim peptide binding to human full-length N-terminal His6-tagged Bcl2 (2 to 206 residues) expressed in Escherichia coli S12 extract measured after 30 mins by fluorescence polarization assay
[2] = Inhibition of FAM-Bim peptide binding to human full-length N-terminal His6-tagged Bcl2 R106A/R109A mutant expressed in Escherichia coli S12 extract measured after 30 mins by fluorescence polarization assay
[3] = biological target: T1, Apoptosis regulator Bcl-2; assay: Binding affinity to human full-length N-terminal His6-tagged prephosphorylated Bcl2 (2 to 206 residues) expressed in Escherichia coli S12 extract after 30 mins using FAM-labelled compound by fluorescence polarization assay
[4] = biological target: T1, Apoptosis regulator Bcl-2; assay: Binding affinity to human full-length N-terminal His6-tagged Bcl2 (2 to 206 residues) expressed in Escherichia coli S12 extract after 30 mins using FAM-labelled compound by fluorescence polarization assay
[5] = Binding affinity to human full-length N-terminal His6-tagged prephosphorylated Bcl2 R106A/R109A mutant expressed in Escherichia coli S12 extract after 30 mins using FAM-labelled compound by fluorescence polarization assay
[6] = Binding affinity to human full-length N-terminal His6-tagged Bcl2 R106A/R109A mutant expressed in Escherichia coli S12 extract after 30 mins using FAM-labelled compound by fluorescence polarization assay
[7] = test system: OCI-AML-3; assay: Induction of apoptosis in human OCI-AML-3 cells measured after 48 hrs by FITC-Annexin V/PS staining based; type: functional, cell-based; conditions: OCI-AML-3, 48 h
[8] = test system: HL-60; assay: Induction of apoptosis in human HL-60 cells measured after 48 hrs by FITC-Annexin V/PS staining based; type: functional, cell-based; conditions: HL-60, 48 h
[9] = biological target: T1, Apoptosis regulator Bcl-2; assay: Induction of BCl-2 dephosphorylation in human OCI-AML-3 cells assessed as increase in Bax expression at 5 to 10 uM measured after 24 hrs by coimmunoprecipitation method; type: cell-based; conditions: dose microM 5-10, time 24.0 hrs
Method in brief: (§1)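 Cells treated for 24 h, then lysed in 1% CHAPS buffer. 500 μg total protein precleared with protein A-Sepharose, incubated overnight with 5 μg specific antibody, captured on protein A-Sepharose or G-agarose, then immunoblotted. Bax/Bcl-2 complex, pBcl-2 (Ser70) and total Bcl-2 read out; n = 3 independent samples.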

[10] = test system: MCF7; assay: Induction of apoptosis in human MCF7 cells measured after 48 hrs by FITC-Annexin V/PS staining based; type: functional, cell-based; conditions: MCF7, 48 h
[11] = biological target: T2, Bcl-2-like protein 1 (Homo sapiens, UniProt Q07817); assay: Inhibition of FAM-Bim peptide binding to Bcl-xl (unknown origin) measured after 30 mins by fluorescence polarization assay
[12] = biological target: T1, Apoptosis regulator Bcl-2; assay: Induction of BCl-2 dephosphorylation in human HL-60 cells assessed as increase in Bax expression at 5 to 15 uM measured after 24 hrs by coimmunoprecipitation method; type: cell-based; conditions: filed as modulator, dose microM 5-15, time 24.0 hrs; method in brief: as §1
[13] = biological target: T1, Apoptosis regulator Bcl-2; assay: Induction of BCl-2 dephosphorylation in human HL-60 cells at 5 to 15 uM measured after 24 hrs by coimmunoprecipitation method; type: cell-based; conditions: filed as modulator, dose microM 5-15, time 24.0 hrs; method in brief: as §1
[14] = test system: KG-1; assay: Induction of apoptosis in human KG-1 cells measured after 48 hrs by FITC-Annexin V/PS staining based; type: functional, cell-based; conditions: KG-1, 48 h
[15] = biological target: Induced myeloid leukemia cell differentiation protein Mcl-1 (Homo sapiens, UniProt Q07820); assay: Inhibition of FAM-Bim peptide binding to MCl1 (unknown origin) measured after 30 mins by fluorescence polarization assay
[16] = biological target: T2, Bcl-2-like protein 1; assay: Effect on Bcl-xl phosphorylation in human HL-60 cells at 1 to 30 uM by Western blot analysis; conditions: dose microM 1-30
[17] = biological target: T1, Apoptosis regulator Bcl-2; assay: Induction of BCl-2 dephosphorylation in human OCI-AML-3 cells at 5 to 10 uM measured after 24 hrs by coimmunoprecipitation method; type: cell-based; conditions: dose microM 5-10, time 24.0 hrs; method in brief: as §1
[18] = biological target: T1, Apoptosis regulator Bcl-2; assay: Induction of BCl-2 dephosphorylation in human HL-60 cells at 5 to 10 uM measured after 24 hrs by coimmunoprecipitation method; type: cell-based; conditions: dose microM 5-10, time 24.0 hrs; method in brief: as §1
[19] = biological target: T1, Apoptosis regulator Bcl-2; assay: Induction of BCl-2 dephosphorylation in human HL-60 cells assessed as increase in Bax expression at 5 to 10 uM measured after 24 hrs by coimmunoprecipitation method; type: cell-based; conditions: dose microM 5-10, time 24.0 hrs; method in brief: as §1
[20] = Resistance ratio of EC50 for induction of apoptosis in human OCI-AML-3 cells to EC50 for Induction of apoptosis in human MCF7 cells; type: functional
[21] = Resistance ratio of EC50 for induction of apoptosis in human HL-60 cells to EC50 for Induction of apoptosis in human MCF7 cells; type: functional
[22] = biological target: T1, Apoptosis regulator Bcl-2; assay: Effect on Bcl2 phosphorylation in human HL-60 cells by Western blot analysis
[23] = Resistance ratio of EC50 for induction of apoptosis in human HL-60 cells to EC50 for Induction of apoptosis in human KG-1 cells; type: functional
[24] = Resistance ratio of EC50 for induction of apoptosis in human OCI-AML-3 cells to EC50 for Induction of apoptosis in human KG-1 cells; type: functional
[25] = Binding affinity to human full-length N-terminal His6-tagged prephosphorylated Bcl2 R106A/R109A mutant expressed in Escherichia coli S12 extract by isothermal titration calorimetry
[26] = biological target: T1, Apoptosis regulator Bcl-2; assay: Induction of BCl-2 dephosphorylation in human HL-60 cells assessed as increase in Bax expression at 1 to 5 uM measured after 24 hrs by coimmunoprecipitation method; type: cell-based; conditions: dose microM 1-5, time 24.0 hrs; method in brief: as §1
[27] = Binding affinity to human full-length N-terminal His6-tagged Bcl2 R106A/R109A mutant expressed in Escherichia coli S12 extract by isothermal titration calorimetry
[28] = biological target: T1, Apoptosis regulator Bcl-2; assay: Induction of BCl-2 dephosphorylation in human OCI-AML-3 cells at 1 to 5 uM measured after 24 hrs by coimmunoprecipitation method; type: cell-based; conditions: dose microM 1-5, time 24.0 hrs; method in brief: as §1
[29] = biological target: T1, Apoptosis regulator Bcl-2; assay: Induction of BCl-2 dephosphorylation in human OCI-AML-3 cells assessed as increase in Bax expression at 1 to 5 uM measured after 24 hrs by coimmunoprecipitation method; type: cell-based; conditions: dose microM 1-5, time 24.0 hrs; method in brief: as §1
[30] = biological target: T1, Apoptosis regulator Bcl-2; assay: Induction of BCl-2 dephosphorylation in human HL-60 cells at 1 to 5 uM measured after 24 hrs by coimmunoprecipitation method; type: cell-based; conditions: dose microM 1-5, time 24.0 hrs; method in brief: as §1

T1 sequence (P10415 whole entry, the tested form may be a part): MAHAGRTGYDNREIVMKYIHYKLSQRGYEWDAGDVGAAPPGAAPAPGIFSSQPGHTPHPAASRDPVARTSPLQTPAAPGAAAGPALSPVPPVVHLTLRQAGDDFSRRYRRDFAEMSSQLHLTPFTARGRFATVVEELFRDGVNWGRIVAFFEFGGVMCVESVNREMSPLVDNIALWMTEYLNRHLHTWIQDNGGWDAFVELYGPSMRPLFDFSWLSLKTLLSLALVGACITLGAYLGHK
Induced myeloid leukemia cell differentiation protein Mcl-1, sequence (Q07820 whole entry): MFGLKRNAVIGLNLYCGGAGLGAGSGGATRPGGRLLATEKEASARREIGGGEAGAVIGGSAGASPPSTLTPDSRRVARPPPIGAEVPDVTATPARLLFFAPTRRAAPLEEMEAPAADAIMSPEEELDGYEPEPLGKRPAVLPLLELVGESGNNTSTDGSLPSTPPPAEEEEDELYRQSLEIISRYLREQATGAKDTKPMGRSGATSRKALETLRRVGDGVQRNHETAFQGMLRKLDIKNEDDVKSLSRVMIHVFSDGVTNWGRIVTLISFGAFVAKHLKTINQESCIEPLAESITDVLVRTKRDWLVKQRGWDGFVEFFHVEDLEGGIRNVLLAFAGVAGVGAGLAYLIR
T2 sequence (Q07817 whole entry): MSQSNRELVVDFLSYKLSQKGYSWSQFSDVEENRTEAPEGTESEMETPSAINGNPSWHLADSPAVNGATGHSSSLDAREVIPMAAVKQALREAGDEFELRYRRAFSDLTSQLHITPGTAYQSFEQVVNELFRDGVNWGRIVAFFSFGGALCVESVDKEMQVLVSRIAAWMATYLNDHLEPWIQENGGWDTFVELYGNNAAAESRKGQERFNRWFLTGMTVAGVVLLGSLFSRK

Row | SMILES | Ki [1] | EC50 [7] | EC50 [8] | EC50 [10] | Ki [11] | EC50 [14] | Ki [15] | Ki [2] | other results
1 | N#CC1=C(NCCC(=O)NCc2cccc(C(=O)O)c2)c2ccc(Sc3ccc(Br)cc3)c3cccc(c23)C1=O | 1020 nM | – | – | – | – | – | – | 1670 nM | –
2 | N#CC1=C(NCCC(=O)NCc2ccccc2C(=O)O)c2ccc(Sc3ccc(Br)cc3)c3cccc(c23)C1=O | 1350 nM | – | – | – | – | – | – | 1750 nM | –
3 | CC[C@H](C)[C@H](NC(=O)[C@H](CCCNC(=N)N)NC(=O)[C@H](CCCNC(=N)N)NC(=O)[C@H](CC(C)C)NC(=O)[C@H](CS)NC(=O)[C@H](CCC(=O)O)NC(=O)[C@H](CO)NC(=O)[C@H](CC(C)C)NC(=O)[C@H](CCCCN)NC(=O)[C@H](CCCCN)NC(=O)[C@@H](NC(=O)[C@H](CO)NC(=O)[C@H](C)NC(=O)[C@H](CC(=O)O)NC(=O)[C@H](CCC(N)=O)NC(=O)[C@@H]1CCCN1C(=O)[C@@H]1CCCN1C(=O)[C@@H](N)CCC(N)=O)[C@@H](C)O)C(=O)NCC(=O)N[C@@H](CC(=O)O)C(=O)N[C@@H](CCC(=O)O)C(=O)N[C@@H](CC(C)C)C(=O)N[C@@H](CC(=O)O)C(=O)N[C@@H](CO)C(=O)N[C@@H](CC(N)=O)C(=O)N[C@@H](CCSC)C(=O)N[C@@H](CCC(=O)O)C(=O)N[C@@H](CC(C)C)C(=O)N[C@@H](CCC(N)=O)C(=O)N[C@@H](CCCNC(=N)N)C(=O)N[C@@H](CCSC)C(=O)N[C@H](C(=O)N[C@@H](C)C(=O)N[C@@H](CC(=O)O)C(=O)N[C@H](C(=O)N[C@@H](CC(=O)O)C(=O)O)C(C)C)[C@@H](C)CC | – | – | – | – | – | – | – | – | Kd [3]: 2.1 nM; Kd [4]: 19.6 nM; Kd [5]: 16.2 nM; Kd [6]: 15.5 nM
4 | N#CC1=C(NCCC(=O)NCc2ccccc2)c2ccc(Sc3ccc(Br)cc3)c3cccc(c23)C1=O | 1050 nM | 22300 nM | 21700 nM | 18500 nM | 1110 nM | 16800 nM | 560 nM | 1880 nM | Activity [18]: inactive; Activity [9]: inactive; Activity [17]: inactive; Activity [19]: inactive
5 | N#CC1=C(NCCC(=O)NCCOCCO)c2ccc(Sc3ccc(Br)cc3)c3cccc(c23)C1=O | 810 nM | – | – | – | – | – | – | 770 nM | –
6 | N#CC1=C(NCc2ccc(C(=O)O)cc2)c2ccc(Sc3ccc(Br)cc3)c3cccc(c23)C1=O | 780 nM | – | – | – | – | – | – | 940 nM | –
7 | CC1(C)CCC(CN2CCN(c3ccc(C(=O)NS(=O)(=O)c4ccc(NCC5CCOCC5)c([N+](=O)[O-])c4)c(Oc4cnc5[nH]ccc5c4)c3)CC2)=C(c2ccc(Cl)cc2)C1 [VENETOCLAX] | – | 6800 nM | 8100 nM | 1350 nM | – | 850 nM | – | – | Kd [25]: 5.5 nM; Activity [26]: inactive; Kd [27]: 4.5 nM; Activity [28]: inactive; Activity [29]: inactive; Activity [30]: inactive
8 | CC1(C)CCC(c2ccc(Cl)cc2)=C(CN2CCN(c3ccc(C(=O)NS(=O)(=O)c4ccc(N[C@H](CCN5CCOCC5)CSc5ccccc5)c(S(=O)(=O)C(F)(F)F)c4)cc3)CC2)C1 [NAVITOCLAX] | – | – | – | – | – | – | – | – | Kd [25]: 30.6 nM; Kd [27]: 27.8 nM

Now from value to compound, other results behind:

Row | Ki [1] | EC50 [7] | EC50 [8] | EC50 [10] | Ki [11] | EC50 [14] | Ki [15] | SMILES | Ki [2] | other results
9 | 160 nM | 4000 nM | 3800 nM | 5500 nM | 810 nM | 4900 nM | 320 nM | N#CC1=C(NCCC(=O)NCc2ccc(C(=O)O)cc2)c2ccc(Sc3ccc(Br)cc3)c3cccc(c23)C1=O | 1650 nM | Activity ([9]; filed as modulator): Active; Activity [12]: Active; Activity [13]: Active; Activity [16]: inactive; Activity ([17]; filed as modulator): Active
10 | 210 nM | 15400 nM | 16900 nM | 3100 nM | 550 nM | 2700 nM | 350 nM | CCCCNC1=C(C#N)C(=O)c2cccc3c(Sc4ccc(Br)cc4)ccc1c23 | 150 nM | Ratio EC50 [20]: 5; Activity [18]: inactive; Activity [9]: inactive; Ratio EC50 [21]: 5; Activity [22]: inactive; Ratio EC50 [23]: 5; Ratio EC50 [24]: 5; Activity [17]: inactive; Activity [19]: inactive
11 | 1270 nM | – | – | – | – | – | – | N#CC1=C(NCCC(=O)O)c2ccc(Sc3ccc(Br)cc3)c3cccc(c23)C1=O | 1440 nM | –
12 | 850 nM | – | – | – | 750 nM | – | 490 nM | N#CC1=C(C#N)c2ccc(Sc3ccc(Br)cc3)c3cccc(c23)C1=O | 1670 nM | –
13 | 4320 nM | – | – | – | – | – | – | CN(C)c1ccc(CNC(=O)CCNC2=C(C#N)C(=O)c3cccc4c(Sc5ccc(Br)cc5)ccc2c34)cc1 | 840 nM | –
